One block for each compound: values may come before it. Activity calls are given as the source filed them. No cut-off for these calls is given here.
Experiments:
[1] = molecular target: T1, von Hippel-Lindau disease tumor suppressor/Protein arginine N-methyltransferase 5 (Homo sapiens, UniProt O14744+P40337); test: Induction of VHL-mediated PRMT5 degradation in human MCF7 cells at 0.2 to 5 uM incubated for 6 days by Western blot analysis; assay type: cell-based; conditions: dose microM 0.2-5, time 6.0 day
Outline: (§1)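 MCF-7 cells treated 6 d (0.2, 1 and 5 μM for initial screen, or indicated concentrations). RIPA lysates immunoblotted for PRMT5. Band intensity quantified by densitometry to derive DC50 and Dmax as mean ± SD from three independent experiments; screening blots representative of at least two.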
Target sequence in this assay (O14744 whole entry, looked up): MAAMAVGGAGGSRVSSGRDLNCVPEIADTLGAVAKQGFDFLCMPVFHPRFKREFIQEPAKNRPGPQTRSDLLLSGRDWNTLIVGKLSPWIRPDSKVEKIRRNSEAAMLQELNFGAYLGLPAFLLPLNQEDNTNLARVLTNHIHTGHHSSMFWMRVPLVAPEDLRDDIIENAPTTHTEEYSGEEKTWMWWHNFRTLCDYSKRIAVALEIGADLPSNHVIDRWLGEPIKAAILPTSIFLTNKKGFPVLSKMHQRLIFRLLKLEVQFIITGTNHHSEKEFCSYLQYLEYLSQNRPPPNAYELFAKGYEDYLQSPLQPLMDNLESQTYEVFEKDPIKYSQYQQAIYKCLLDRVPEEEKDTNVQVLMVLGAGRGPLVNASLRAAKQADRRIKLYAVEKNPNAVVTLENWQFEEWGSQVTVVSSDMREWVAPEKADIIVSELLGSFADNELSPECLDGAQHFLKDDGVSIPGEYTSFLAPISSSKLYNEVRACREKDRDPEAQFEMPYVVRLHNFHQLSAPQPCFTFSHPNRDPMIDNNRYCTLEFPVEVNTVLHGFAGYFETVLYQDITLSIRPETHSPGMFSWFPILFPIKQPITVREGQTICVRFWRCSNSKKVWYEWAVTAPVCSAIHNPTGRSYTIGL
Target sequence in this assay (P40337 whole entry, looked up): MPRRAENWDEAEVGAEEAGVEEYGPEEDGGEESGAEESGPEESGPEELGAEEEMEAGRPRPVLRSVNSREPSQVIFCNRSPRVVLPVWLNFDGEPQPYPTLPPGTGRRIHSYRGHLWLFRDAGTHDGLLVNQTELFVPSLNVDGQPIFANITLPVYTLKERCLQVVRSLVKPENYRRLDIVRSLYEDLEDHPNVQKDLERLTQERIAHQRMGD

HeLa [2] = test: Antiproliferative activity against human HeLa cells assessed as reduction in cell viability at 0.1 to 10 uM supplemented with fresh medium containing compound every other day for 6 days by CellTiter-Glo assay; assay type: functional, cell-based; conditions: dose microM 0.1-10, time 6.0 day
Outline: (§2)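 HeLa, A549 and A172 grown in DMEM + 10% FBS; Jurkat in RPMI 1640 + 10% FBS; all at 37 °C, 5% CO2. Cells seeded, then treated 6 d with test agent, medium plus compound renewed every other day. Viability read by CellTiter-Glo and normalized to DMSO-treated cells; mean ± SD, n = 3.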

[3] = molecular target: T1, von Hippel-Lindau disease tumor suppressor/Protein arginine N-methyltransferase 5; test: Induction of VHL-mediated PRMT5 degradation in human MCF7 cells at 5 uM incubated for 6 days by Western blot analysis; assay type: cell-based; conditions: time 6.0 day; outline: as §1
Target sequence in this assay (O14744 whole entry, looked up): as the sequence (O14744 whole entry, looked up) above
Target sequence in this assay (P40337 whole entry, looked up): as the sequence (P40337 whole entry, looked up) above

A 172 [4] = test: Antiproliferative activity against human A172 cells assessed as reduction in cell viability at 0.1 to 10 uM supplemented with fresh medium containing compound every other day for 6 days by CellTiter-Glo assay; assay type: functional, cell-based; conditions: dose microM 0.1-10, time 6.0 day; outline: as §2
A549 [5] = test: Antiproliferative activity against human A549 cells assessed as reduction in cell viability at 0.1 to 10 uM supplemented with fresh medium containing compound every other day for 6 days by CellTiter-Glo assay; assay type: functional, cell-based; conditions: dose microM 0.1-10, time 6.0 day; outline: as §2
Jurkat [6] = test: Antiproliferative activity against human Jurkat cells assessed as reduction in cell viability at 0.1 to 10 uM supplemented with fresh medium containing compound every other day for 6 days by CellTiter-Glo assay; assay type: functional, cell-based; conditions: dose microM 0.1-10, time 6.0 day; outline: as §2
[7] = molecular target: T1, von Hippel-Lindau disease tumor suppressor/Protein arginine N-methyltransferase 5; test: Induction of VHL-mediated PRMT5 degradation in human MCF7 cells assessed as reduction in SDMA level incubated for 6 days by Western blot analysis; assay type: cell-based; conditions: dose microM 0.1-3, time 6.0 day
Outline: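 SDMA read-out: MCF-7 cells given 0.1, 0.3, 1 or 3.0 μM for 6 d; global symmetric dimethylarginine detected on western blot with anti-SDMA antibody.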
Target sequence in this assay (O14744 whole entry, looked up): as the sequence (O14744 whole entry, looked up) above
Target sequence in this assay (P40337 whole entry, looked up): as the sequence (P40337 whole entry, looked up) above

[8] = Plasma concentration in Swiss albino mouse at 150 mg/kg, ip administered as single dose measured at 2 hrs post dose by LC-MS/MS method; assay type: ADME, organism-based
Outline: (§3)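 Male Swiss albino mice received one 150 mg/kg IP dose in normal saline. Blood drawn under light isoflurane at 0.25, 0.5, 1, 2, 6 and 12 h, three mice per time point. Plasma acetonitrile-precipitated and quantified by LC-MS/MS (LLOQ 9.25 ng/mL); clinical signs observed.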

PRMT5/MEP50 complex = PRMT5/MEP50 complex (Homo sapiens, UniProt O14744); test: Inhibition of human PRMT5/MEP50 assessed as reduction in methyltransferase activity using histone 4 peptide as substrate in presence of [3H]SAM incubated for 30 mins; assay type: protein-complex assay
Outline: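 Radiometric FlashPlate assay tracking transfer of the 3H-methyl group from SAM (1 μM) to biotinylated H4 (1–15) peptide by human PRMT5/MEP50 (5 nM). Compounds were preincubated with enzyme and substrate for 20 min at rt. They were tested at 10 concentrations in threefold serial dilution from 5 μM, in duplicate. IC50 is reported as mean ± SD.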

[9] = molecular target: T1, von Hippel-Lindau disease tumor suppressor/Protein arginine N-methyltransferase 5; test: Induction of VHL-mediated PRMT5 degradation in human MCF7 cells assessed as PRMT5 level at 5 uM incubated for 7 days in presence of VH-298 by Western blot analysis relative to control; assay type: cell-based; conditions: time 7.0 day
Target sequence in this assay (O14744 whole entry, looked up): as the sequence (O14744 whole entry, looked up) above
Target sequence in this assay (P40337 whole entry, looked up): as the sequence (P40337 whole entry, looked up) above

MCF7 [10] = test: Antiproliferative activity against human MCF7 cells incubated for 6 days by CellTiter-Glo assay; assay type: functional, cell-based; conditions: dose microM 0.1-10, time 6.0 day
Outline: (§4)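 MCF-7 in DMEM + 10% FBS at 37 °C, 5% CO2. Cells exposed to graded concentrations for 6 d, medium with compound refreshed every other day. CellTiter-Glo luminescence, expressed as viability relative to DMSO control; mean ± SD, n = 3.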

[11] = molecular target: T1, von Hippel-Lindau disease tumor suppressor/Protein arginine N-methyltransferase 5; test: Induction of VHL-mediated PRMT5 degradation in human MCF7 cells incubated for 6 days by Western blot analysis relative to control; assay type: cell-based; conditions: time 6.0 day; outline: as §1
Target sequence in this assay (O14744 whole entry, looked up): as the sequence (O14744 whole entry, looked up) above
Target sequence in this assay (P40337 whole entry, looked up): as the sequence (P40337 whole entry, looked up) above

[12] = molecular target: T1, von Hippel-Lindau disease tumor suppressor/Protein arginine N-methyltransferase 5; test: Induction of VHL-mediated PRMT5 degradation in human A549 cells at 5 uM incubated for 6 days by Western blot analysis; assay type: cell-based; conditions: time 6.0 day
Outline: (§5)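 HeLa, A549, A172 and Jurkat cells exposed to 5 μM for 6 d. Lysis in RIPA buffer with protease inhibitors, then SDS-PAGE, PVDF transfer and immunoblot for PRMT5 with β-actin loading control, ECL detection. Representative of two independent experiments.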
Target sequence in this assay (O14744 whole entry, looked up): as the sequence (O14744 whole entry, looked up) above
Target sequence in this assay (P40337 whole entry, looked up): as the sequence (P40337 whole entry, looked up) above

[13] = molecular target: T1, von Hippel-Lindau disease tumor suppressor/Protein arginine N-methyltransferase 5; test: Induction of VHL-mediated PRMT5 degradation in human MCF7 cells assessed as recovery of PRMT5 level at 5 uM incubated for 6 days followed by compound wash out and measured up to 48 hrs by Western blot analysis; assay type: cell-based; conditions: time 6.0 day
Outline: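 Washout: MCF-7 cells treated 6 d with 5 μM, compound removed, and PRMT5 immunoblotted at 0, 12, 24 and 48 h after washout.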

Jurkat [14] = test: Antiproliferative activity against human Jurkat cells assessed as reduction in cell viability supplemented with fresh medium containing compound every other day for 6 days by CellTiter-Glo assay; assay type: functional, cell-based; conditions: dose microM 0.1-10, time 6.0 day; outline: as §2
[15] = molecular target: von Hippel-Lindau disease tumor suppressor/Methylosome protein WDR77 (Homo sapiens) (UniProt Q9BQA1+P40337); test: Induction of VHL-mediated WDR77 degradation in human MCF7 cells at 5 uM supplemented with fresh medium containing compound every 2 days for 5 days by LC-MS based LFQ global proteomics analysis; assay type: cell-based; conditions: time 5.0 day
Outline: (§6)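 MCF-7 cells given 5 μM compound or DMSO for 5 d, with fresh medium plus compound every 48 h; two biological replicates. Lysis in 8 M urea/50 mM Tris pH 8.0, DTT reduction, iodoacetamide alkylation, overnight trypsin digestion. Peptides run on nanoLC-Q-Exactive HF-X, 130 min gradient. Label-free quantitation; fold changes tested by two-sample t test.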

[16] = molecular target: T1, von Hippel-Lindau disease tumor suppressor/Protein arginine N-methyltransferase 5; test: Induction of VHL-mediated PRMT5 degradation in human MCF7 cells assessed as PRMT5 level at 5 uM incubated for 7 days by Western blot analysis relative to control; assay type: cell-based; conditions: time 7.0 day
[17] = molecular target: T1, von Hippel-Lindau disease tumor suppressor/Protein arginine N-methyltransferase 5; test: Induction of VHL-mediated PRMT5 degradation in human Jurkat cells at 5 uM incubated for 6 days by Western blot analysis; assay type: cell-based; conditions: time 6.0 day; outline: as §5
[18] = molecular target: T1, von Hippel-Lindau disease tumor suppressor/Protein arginine N-methyltransferase 5; test: Induction of VHL-mediated PRMT5 degradation in human HeLa cells at 5 uM incubated for 6 days by Western blot analysis; assay type: cell-based; conditions: time 6.0 day; outline: as §5
[19] = molecular target: von Hippel-Lindau disease tumor suppressor/Agrin (Homo sapiens) (UniProt P40337+O00468); test: Induction of VHL-mediated AGRN degradation in human MCF7 cells at 5 uM supplemented with fresh medium containing compound every 2 days for 5 days by LC-MS based LFQ global proteomics analysis; assay type: cell-based; conditions: time 5.0 day; outline: as §6
A 172 [20] = test: Antiproliferative activity against human A172 cells assessed as reduction in cell viability supplemented with fresh medium containing compound every other day for 6 days by CellTiter-Glo assay; assay type: functional, cell-based; conditions: dose microM 0.1-10, time 6.0 day; outline: as §2
[21] = molecular target: T1, von Hippel-Lindau disease tumor suppressor/Protein arginine N-methyltransferase 5; test: Induction of VHL-mediated PRMT5 degradation in human MCF7 cells assessed as PRMT5 level at 5 uM incubated for 7 days in presence of neddylation inhibitor MLN4924 by Western blot analysis relative to control; assay type: cell-based; conditions: time 7.0 day
[22] = molecular target: T1, von Hippel-Lindau disease tumor suppressor/Protein arginine N-methyltransferase 5; test: Induction of VHL-mediated PRMT5 degradation in human MCF7 cells assessed as PRMT5 level at 5 uM incubated for 7 days in presence of EPZ015666 by Western blot analysis relative to control; assay type: cell-based; conditions: time 7.0 day
[23] = molecular target: T1, von Hippel-Lindau disease tumor suppressor/Protein arginine N-methyltransferase 5; test: Induction of VHL-mediated PRMT5 degradation in human MCF7 cells at 5 uM supplemented with fresh medium containing compound every 2 days for 5 days by LC-MS based LFQ global proteomics analysis; assay type: cell-based; conditions: time 5.0 day; outline: as §6
HeLa [24] = test: Antiproliferative activity against human HeLa cells assessed as reduction in cell viability supplemented with fresh medium containing compound every other day for 6 days by CellTiter-Glo assay; assay type: functional, cell-based; conditions: dose microM 0.1-10, time 6.0 day; outline: as §2
[25] = Plasma concentration in Swiss albino mouse at 150 mg/kg, ip administered as single dose measured after 12 hrs post dose by LC-MS/MS method; assay type: ADME, organism-based; outline: as §3
[26] = molecular target: T1, von Hippel-Lindau disease tumor suppressor/Protein arginine N-methyltransferase 5; test: Induction of VHL-mediated PRMT5 degradation in human MCF7 cells assessed as PRMT5 level at 5 uM incubated for 7 days in presence of proteasome inhibitor MG-132 by Western blot analysis relative to control; assay type: cell-based; conditions: time 7.0 day
[27] = molecular target: T1, von Hippel-Lindau disease tumor suppressor/Protein arginine N-methyltransferase 5; test: Induction of VHL-mediated PRMT5 degradation in human A172 cells at 5 uM incubated for 6 days by Western blot analysis; assay type: cell-based; conditions: A 172, time 6.0 day; outline: as §5
[28] = Toxicity in Swiss albino mouse assessed as effect on clinical signs at 150 mg/kg, ip; assay type: organism-based; conditions: in vivo; outline: as §3
[29] = molecular target: T1, von Hippel-Lindau disease tumor suppressor/Protein arginine N-methyltransferase 5; test: Induction of VHL-mediated PRMT5 degradation in human MCF7 cells incubated for 6 days by Western blot analysis; assay type: cell-based; outline: as §1
A549 [30] = test: Antiproliferative activity against human A549 cells assessed as reduction in cell viability supplemented with fresh medium containing compound every other day for 6 days by CellTiter-Glo assay; assay type: functional, cell-based; conditions: dose microM 0.1-10, time 6.0 day; outline: as §2
[31] = molecular target: PRMT5/MEP50 complex (Homo sapiens) (UniProt O14744+Q9BQA1); test: Inhibition of human PRMT5/MEP50 assessed as reduction in methyltransferase activity at 5 uM using histone 4 peptide as substrate in presence of [3H]SAM incubated for 30 mins; assay type: protein-complex assay
MCF7 [32] = test: Antiproliferative activity against human MCF7 cells at 0.1 to 10 uM incubated for 6 days by CellTiter-Glo assay; assay type: functional, cell-based; conditions: dose microM 0.1-10, time 6.0 day; outline: as §4

von Hippel-Lindau disease tumor suppressor/Methylosome protein WDR77 (Homo sapiens), sequence (P40337 whole entry, looked up): as above
von Hippel-Lindau disease tumor suppressor/Methylosome protein WDR77 (Homo sapiens), sequence (Q9BQA1 whole entry, looked up): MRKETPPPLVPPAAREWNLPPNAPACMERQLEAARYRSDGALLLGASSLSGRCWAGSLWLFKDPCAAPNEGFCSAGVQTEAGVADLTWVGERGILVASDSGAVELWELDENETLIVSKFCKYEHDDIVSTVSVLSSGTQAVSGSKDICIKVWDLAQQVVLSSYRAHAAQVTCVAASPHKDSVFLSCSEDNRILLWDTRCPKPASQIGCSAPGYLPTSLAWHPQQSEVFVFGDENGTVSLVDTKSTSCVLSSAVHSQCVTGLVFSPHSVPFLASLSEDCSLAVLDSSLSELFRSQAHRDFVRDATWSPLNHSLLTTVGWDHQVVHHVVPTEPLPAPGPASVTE
PRMT5/MEP50 complex, sequence (O14744 whole entry): as the sequence (O14744 whole entry, looked up) above
PRMT5/MEP50 complex, sequence (Q9BQA1 whole entry, further chain): as the sequence (Q9BQA1 whole entry, looked up) above
von Hippel-Lindau disease tumor suppressor/Agrin (Homo sapiens), sequence (O00468 whole entry, looked up): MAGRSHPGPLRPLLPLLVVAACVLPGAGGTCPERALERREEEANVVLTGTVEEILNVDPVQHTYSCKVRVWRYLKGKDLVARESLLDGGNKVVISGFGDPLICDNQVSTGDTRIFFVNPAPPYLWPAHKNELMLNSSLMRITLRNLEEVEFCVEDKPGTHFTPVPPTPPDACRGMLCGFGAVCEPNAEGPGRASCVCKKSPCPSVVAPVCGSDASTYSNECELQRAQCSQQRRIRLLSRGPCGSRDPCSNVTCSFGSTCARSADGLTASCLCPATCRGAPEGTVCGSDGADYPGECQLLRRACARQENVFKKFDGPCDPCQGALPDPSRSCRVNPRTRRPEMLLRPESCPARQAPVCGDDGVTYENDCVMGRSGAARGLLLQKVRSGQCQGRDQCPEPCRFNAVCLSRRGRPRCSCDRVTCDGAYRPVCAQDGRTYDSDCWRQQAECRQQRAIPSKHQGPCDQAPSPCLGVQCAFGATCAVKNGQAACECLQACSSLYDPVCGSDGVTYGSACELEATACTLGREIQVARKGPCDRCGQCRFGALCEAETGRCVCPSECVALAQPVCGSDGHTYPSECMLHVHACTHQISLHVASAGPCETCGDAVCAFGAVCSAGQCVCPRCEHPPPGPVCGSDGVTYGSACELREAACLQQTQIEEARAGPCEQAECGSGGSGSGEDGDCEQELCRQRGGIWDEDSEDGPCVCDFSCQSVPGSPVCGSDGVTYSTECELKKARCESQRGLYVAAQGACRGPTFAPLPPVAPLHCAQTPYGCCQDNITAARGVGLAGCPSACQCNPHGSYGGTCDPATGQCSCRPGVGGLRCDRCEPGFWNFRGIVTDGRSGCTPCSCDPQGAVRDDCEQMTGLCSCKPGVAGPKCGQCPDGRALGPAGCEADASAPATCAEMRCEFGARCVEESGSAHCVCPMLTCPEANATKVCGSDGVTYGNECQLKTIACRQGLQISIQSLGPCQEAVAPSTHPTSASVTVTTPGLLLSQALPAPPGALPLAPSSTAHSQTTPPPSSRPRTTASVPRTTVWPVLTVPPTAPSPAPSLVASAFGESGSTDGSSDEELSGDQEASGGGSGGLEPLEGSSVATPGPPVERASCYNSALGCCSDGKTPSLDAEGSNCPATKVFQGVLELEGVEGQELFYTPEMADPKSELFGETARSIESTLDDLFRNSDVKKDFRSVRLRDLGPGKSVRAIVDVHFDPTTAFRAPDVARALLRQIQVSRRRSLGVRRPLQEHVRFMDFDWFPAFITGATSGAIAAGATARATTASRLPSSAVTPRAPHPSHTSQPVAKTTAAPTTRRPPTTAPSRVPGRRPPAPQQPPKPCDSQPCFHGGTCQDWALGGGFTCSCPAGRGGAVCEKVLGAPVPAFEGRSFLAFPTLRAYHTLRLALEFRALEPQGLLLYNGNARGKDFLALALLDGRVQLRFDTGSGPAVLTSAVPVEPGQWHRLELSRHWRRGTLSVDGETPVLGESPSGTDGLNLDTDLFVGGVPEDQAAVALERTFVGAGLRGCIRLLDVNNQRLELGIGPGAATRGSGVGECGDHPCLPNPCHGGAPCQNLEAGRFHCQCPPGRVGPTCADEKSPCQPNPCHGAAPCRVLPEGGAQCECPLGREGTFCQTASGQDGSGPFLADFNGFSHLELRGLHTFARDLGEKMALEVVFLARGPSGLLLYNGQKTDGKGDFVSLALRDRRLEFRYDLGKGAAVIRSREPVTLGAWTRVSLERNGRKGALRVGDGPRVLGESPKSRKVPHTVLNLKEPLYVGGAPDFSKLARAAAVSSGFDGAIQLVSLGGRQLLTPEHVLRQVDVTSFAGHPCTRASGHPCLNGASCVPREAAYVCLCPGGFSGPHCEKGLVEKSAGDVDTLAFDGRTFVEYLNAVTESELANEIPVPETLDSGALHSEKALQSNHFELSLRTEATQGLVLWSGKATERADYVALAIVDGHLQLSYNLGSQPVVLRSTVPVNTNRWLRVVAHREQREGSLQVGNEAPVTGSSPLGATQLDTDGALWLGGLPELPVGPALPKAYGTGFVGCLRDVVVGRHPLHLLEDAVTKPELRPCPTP
von Hippel-Lindau disease tumor suppressor/Agrin (Homo sapiens), sequence (P40337 whole entry, looked up): as the sequence (P40337 whole entry, looked up) above

Compound: O=C(NC[C@H](O)CN1CCc2ccccc2C1)c1cc(NC2COC2)ncn1
Activity (HeLa [2]): Active
Activity [3]: inactive
Activity (A 172 [4]): Active
Activity (A549 [5]): Active
Activity (Jurkat [6]): Active
Activity [7]: Dose-dependent effect

Compound: Cc1ncsc1-c1ccc([C@H](C)NC(=O)[C@@H]2C[C@@H](O)CN2C(=O)[C@@H](NC(=O)COCCOCCOCCOCCOCC(=O)N2CC(Nc3cc(C(=O)NC[C@H](O)CN4CCc5ccccc5C4)ncn3)C2)C(C)(C)C)cc1
concentration at 2 h [8]: 14 µM
IC50 (PRMT5/MEP50 complex): 18 nM
fold change (FC) [9]: 0.53
Activity (MCF7 [10]): Dose-dependent effect
Emax [11]: 74%
Activity [12]: Active
Activity [13]: Active
Activity (Jurkat [14]): Dose-dependent effect
Activity [15]: Active
fold change (FC) [16]: 0.32
Activity [17]: Active
Activity [18]: Active
Activity [19]: Active
Activity (A 172 [20]): Dose-dependent effect
fold change (FC) [21]: 0.59
fold change (FC) [22]: 0.61
Activity [23]: Active
Activity (HeLa [24]): Dose-dependent effect
concentration at 12 h [25]: > 0.1 µM
fold change (FC) [26]: 0.51
Activity [7]: Dose-dependent effect
Activity [27]: Active
Activity [28]: Non-Toxic
DC50 [29]: 1100 nM
Activity ([29]; time 6.0 day): Dose-dependent effect
Activity (A549 [30]): Dose-dependent effect

Compound: Cc1ncsc1-c1ccc([C@H](C)NC(=O)[C@@H]2C[C@@H](O)CN2C(=O)[C@@H](NC(=O)COCCOCCOCCOCCOCC(=O)N2CC(Nc3cc(C(=O)NC[C@H](O)CN4CCCCC4)ncn3)C2)C(C)(C)C)cc1
inhibition [31]: 58%
Activity [3]: inactive
Activity (MCF7 [32]): inactive

Second part, the compound after the results:

Activity [1]: inactive
Compound: Cc1ncsc1-c1ccc(CNC(=O)[C@@H]2C[C@@H](O)CN2C(=O)[C@@H](NC(=O)CCOCCOCCOCCC(=O)N2CC(Nc3cc(C(=O)NC[C@H](O)CN4CCc5ccccc5C4)ncn3)C2)C(C)(C)C)cc1

Activity [1]: inactive
Compound: Cc1ncsc1-c1ccc(CNC(=O)[C@@H]2C[C@@H](O)CN2C(=O)[C@@H](NC(=O)CCCCCCCCCC(=O)N2CC(Nc3cc(C(=O)NC[C@H](O)CN4CCc5ccccc5C4)ncn3)C2)C(C)(C)C)cc1
